According to ChEMBL document CHEMBL3864121, “Development of ebsulfur analogues as potent antibacterials against methicillin-resistant Staphylococcus aureus” (Bioorg Med Chem, 2016):
Converted amounts (≈) assume the structure as drawn. The source made the active and inactive calls. The rule behind the calls is not given here.

Columns and labels:
Staphylococcus aureus [1] = test: Antibacterial activity against methicillin-sensitive Staphylococcus aureus ATCC 6538 measured after overnight incubation by broth double-dilution method; type: functional
Procedure, shortened: (§1)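 MIC by broth double-dilution in liquid Mueller-Hinton medium. Values are reported in µg/mL.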

Staphylococcus aureus [2] = test: Antibacterial activity against methicillin-sensitive Staphylococcus aureus ATCC 25923 measured after overnight incubation by broth double-dilution method; type: functional; procedure, shortened: as §1
Staphylococcus aureus [3] = test: Antibacterial activity against methicillin-sensitive Staphylococcus aureus ATCC 29213 measured after overnight incubation by broth double-dilution method; type: functional; procedure, shortened: as §1
Staphylococcus aureus [4] = test: Antibacterial activity against methicillin-resistant Staphylococcus aureus ATCC 33591 measured after overnight incubation by broth double-dilution method; type: functional; procedure, shortened: as §1
Staphylococcus aureus [5] = test: Antibacterial activity against methicillin-resistant Staphylococcus aureus 1 measured after overnight incubation by broth double-dilution method; type: functional; procedure, shortened: as §1
Staphylococcus aureus [6] = test: Antibacterial activity against methicillin-resistant Staphylococcus aureus 2 measured after overnight incubation by broth double-dilution method; type: functional; procedure, shortened: as §1
Staphylococcus aureus [7] = test: Antibacterial activity against methicillin-resistant Staphylococcus aureus BRS3 measured after overnight incubation by broth double-dilution method; type: functional; procedure, shortened: as §1
Staphylococcus aureus [8] = test: Antibacterial activity against methicillin-resistant Staphylococcus aureus C1 measured after overnight incubation by broth double-dilution method; type: functional; procedure, shortened: as §1
Staphylococcus aureus [9] = test: Antibacterial activity against methicillin-resistant Staphylococcus aureus C2 measured after overnight incubation by broth double-dilution method; type: functional; procedure, shortened: as §1
Staphylococcus aureus [10] = test: Antibacterial activity against methicillin-resistant Staphylococcus aureus C7 measured after overnight incubation by broth double-dilution method; type: functional; procedure, shortened: as §1
Staphylococcus aureus [11] = test: Antibacterial activity against methicillin-resistant Staphylococcus aureus C14 measured after overnight incubation by broth double-dilution method; type: functional; procedure, shortened: as §1
Staphylococcus aureus [12] = test: Antibacterial activity against methicillin-resistant Staphylococcus aureus C16 measured after overnight incubation by broth double-dilution method; type: functional; procedure, shortened: as §1
Staphylococcus aureus [13] = test: Antibacterial activity against methicillin-resistant Staphylococcus aureus C19 measured after overnight incubation by broth double-dilution method; type: functional; procedure, shortened: as §1
Staphylococcus aureus [14] = test: Antibacterial activity against methicillin-resistant Staphylococcus aureus G1 measured after overnight incubation by broth double-dilution method; type: functional; procedure, shortened: as §1
Staphylococcus aureus [15] = test: Antibacterial activity against methicillin-resistant Staphylococcus aureus G6 measured after overnight incubation by broth double-dilution method; type: functional; procedure, shortened: as §1
Staphylococcus aureus [16] = test: Antibacterial activity against methicillin-resistant Staphylococcus aureus G12 measured after overnight incubation by broth double-dilution method; type: functional; procedure, shortened: as §1
Staphylococcus aureus [17] = test: Antibacterial activity against methicillin-resistant Staphylococcus aureus G14 measured after overnight incubation by broth double-dilution method; type: functional; procedure, shortened: as §1
Staphylococcus aureus [18] = test: Antibacterial activity against methicillin-resistant Staphylococcus aureus NRS4 measured after overnight incubation by broth double-dilution method; type: functional; procedure, shortened: as §1
Staphylococcus aureus [19] = test: Antibacterial activity against methicillin-resistant Staphylococcus aureus NRS51 measured after overnight incubation by broth double-dilution method; type: functional; procedure, shortened: as §1
Staphylococcus aureus [20] = test: Antibacterial activity against methicillin-resistant Staphylococcus aureus NRS77 measured after overnight incubation by broth double-dilution method; type: functional; procedure, shortened: as §1
Staphylococcus aureus [21] = test: Antibacterial activity against methicillin-resistant Staphylococcus aureus S14 measured after overnight incubation by broth double-dilution method; type: functional; procedure, shortened: as §1
Staphylococcus aureus [22] = test: Antibacterial activity against methicillin-resistant Staphylococcus aureus S17 measured after overnight incubation by broth double-dilution method; type: functional; procedure, shortened: as §1
Staphylococcus aureus [23] = test: Antibacterial activity against methicillin-resistant Staphylococcus aureus S22 measured after overnight incubation by broth double-dilution method; type: functional; procedure, shortened: as §1
Staphylococcus aureus [24] = test: Antibacterial activity against methicillin-resistant Staphylococcus aureus S24 measured after overnight incubation by broth double-dilution method; type: functional; procedure, shortened: as §1
Staphylococcus aureus [25] = test: Antibacterial activity against methicillin-resistant Staphylococcus aureus USA100 measured after overnight incubation by broth double-dilution method; type: functional; procedure, shortened: as §1
Staphylococcus aureus [26] = test: Antibacterial activity against methicillin-resistant Staphylococcus aureus USA200 measured after overnight incubation by broth double-dilution method; type: functional; procedure, shortened: as §1
Staphylococcus aureus [27] = test: Antibacterial activity against methicillin-resistant Staphylococcus aureus USA300 measured after overnight incubation by broth double-dilution method; type: functional; procedure, shortened: as §1
Staphylococcus aureus [28] = test: Antibacterial activity against methicillin-resistant Staphylococcus aureus USA600 measured after overnight incubation by broth double-dilution method; type: functional; procedure, shortened: as §1
[29] = system: Staphylococcus epidermidis; test: Antibacterial activity against Staphylococcus epidermidis ATCC 35984 measured after overnight incubation by broth double-dilution method; type: functional; conditions: RP62A
Procedure, shortened: (§2)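 MIC by broth double-dilution in Mueller-Hinton medium. Re-testing at the time-kill inoculum used 1×10^6 CFU/mL.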

Enterococcus faecalis [30] = test: Antibacterial activity against Enterococcus faecalis ATCC 29212 measured after overnight incubation by broth double-dilution method; type: functional; procedure, shortened: as §2
Enterococcus faecalis [31] = test: Antibacterial activity against Enterococcus faecalis ATCC 49533 measured after overnight incubation by broth double-dilution method; type: functional; procedure, shortened: as §2
Enterococcus faecium = test: Antibacterial activity against Enterococcus faecium BM4105-RF measured after overnight incubation by broth double-dilution method; type: functional; procedure, shortened: as §1
Enterococcus = test: Antibacterial activity against Vancomycin-resistant Enterococcus measured after overnight incubation by broth double-dilution method; type: functional; procedure, shortened: as §1
Listeria monocytogenes = test: Antibacterial activity against Listeria monocytogenes ATCC 19115 measured after overnight incubation by broth double-dilution method; type: functional; procedure, shortened: as §2
[32] = system: Mycolicibacterium smegmatis; test: Antibacterial activity against Mycobacterium smegmatis MC2-155 measured after overnight incubation by broth double-dilution method; type: functional; conditions: str. MC2 155; procedure, shortened: as §1
Staphylococcus aureus [33] = test: Antibiofilm activity against methicillin-sensitive Staphylococcus aureus ATCC 6538 assessed as reduction of biofilm at 62..5 ug/ml measured after 24 hrs by crystal violet staining based method relative to control; type: functional; design: scale not given: the % may be the effect or the level left
Staphylococcus aureus [34] = test: Bacteriostatic activity against methicillin-resistant Staphylococcus aureus S22 at 0.5 times MIC measured up to 3 to 6 hrs by time kill analysis; type: functional
Staphylococcus aureus [35] = test: Bacteriostatic activity against methicillin-resistant Staphylococcus aureus S22 at MIC measured up to 3 to 6 hrs by time kill analysis; type: functional
Staphylococcus aureus [36] = test: Bacteriostatic activity against methicillin-resistant Staphylococcus aureus S22 at 4 times MIC measured after 24 hrs by time kill analysis; type: functional
Staphylococcus aureus [37] = test: Antibiofilm activity against methicillin-sensitive Staphylococcus aureus ATCC 6538 assessed as reduction of biofilm at […] ug/ml measured after 24 hrs by crystal violet staining based method relative to control; type: functional; design: scale not given: the % may be the effect or the level left
[38] = Cytotoxicity against mouse RBCs assessed as hemolysis up to […] measured after 1 hr; type: toxicity, Erythrocyte; conditions: mouse red blood cells, read-out: Activity
Mus musculus = species: Mus musculus; test: Cytotoxicity against mouse RBCs assessed as hemolysis at 0.24 to 31.2 ug/ml measured after 1 hr; type: toxicity; conditions: erythrocyte
Procedure, shortened: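 Murine red blood cells were exposed to compounds at various concentrations, with amikacin as a control. Percent hemolysis was scored against untreated cells (0%) and 1% Triton X (100%).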

[39] = system: Staphylococcus epidermidis RP62A; test: Inhibition of thioredoxin reductase in Staphylococcus epidermidis ATCC 35984 assessed as induction of ROS production at 1 to 4 times MIC measured after 1 hr by DCFH-DA staining-based fluorescence microscopic analysis
Procedure, shortened: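 Untreated cells served as the negative control and 1 mM H2O2 as the positive control. Cells were stained with DCFH-DA (40 µg/mL) and ROS were visualized by fluorescence microscopy.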

Staphylococcus aureus [40] = test: Antibacterial activity against methicillin-resistant Staphylococcus aureus S22 using 1 10^6CFU/ml measured after overnight incubation by broth double-dilution method; type: functional

`O=c1c2ccccc2sn1-c1ccc(F)cc1` gave an MIC (Staphylococcus aureus [1]) of 3.9 µg/mL (≈ 15.9 µM), an MIC (Staphylococcus aureus [2]) of 2 µg/mL (≈ 8.15 µM) and an MIC (Staphylococcus aureus [3]) of 3.9 µg/mL (≈ 15.9 µM). It also gave an MIC (Staphylococcus aureus [4]) of 1 µg/mL (≈ 4.08 µM), an MIC (Staphylococcus aureus [5]) of 3.9 µg/mL (≈ 15.9 µM) and an MIC (Staphylococcus aureus [6]) of 2 µg/mL (≈ 8.15 µM). It also gave an MIC (Staphylococcus aureus [7]) of 3.9 µg/mL (≈ 15.9 µM), an MIC (Staphylococcus aureus [8]) of 2 µg/mL (≈ 8.15 µM) and an MIC (Staphylococcus aureus [9]) of 3.9 µg/mL (≈ 15.9 µM). It also gave an MIC (Staphylococcus aureus [10]) of 1 µg/mL (≈ 4.08 µM), an MIC (Staphylococcus aureus [11]) of 3.9 µg/mL (≈ 15.9 µM) and an MIC (Staphylococcus aureus [12]) of 3.9 µg/mL (≈ 15.9 µM). The MIC (Staphylococcus aureus [13]) was 2 µg/mL (≈ 8.15 µM), the MIC (Staphylococcus aureus [14]) was 2 µg/mL (≈ 8.15 µM) and the MIC (Staphylococcus aureus [15]) was 3.9 µg/mL (≈ 15.9 µM). For the same molecule, the MIC (Staphylococcus aureus [16]) was 2 µg/mL (≈ 8.15 µM), the MIC (Staphylococcus aureus [17]) was 2 µg/mL (≈ 8.15 µM) and the MIC (Staphylococcus aureus [18]) was 3.9 µg/mL (≈ 15.9 µM). The MIC (Staphylococcus aureus [19]) was 3.9 µg/mL (≈ 15.9 µM), the MIC (Staphylococcus aureus [20]) was 3.9 µg/mL (≈ 15.9 µM) and the MIC (Staphylococcus aureus [21]) was no more than 0.25 µg/mL. For the same molecule, the MIC (Staphylococcus aureus [22]) was 3.9 µg/mL (≈ 15.9 µM), the MIC (Staphylococcus aureus [23]) was 2 µg/mL (≈ 8.15 µM) and the MIC (Staphylococcus aureus [24]) was 2 µg/mL (≈ 8.15 µM). The MIC (Staphylococcus aureus [25]) was 2 µg/mL (≈ 8.15 µM), the MIC (Staphylococcus aureus [26]) was 3.9 µg/mL (≈ 15.9 µM) and the MIC (Staphylococcus aureus [27]) was 2 µg/mL (≈ 8.15 µM). The MIC (Staphylococcus aureus [28]) was 2 µg/mL (≈ 8.15 µM), the MIC [29] was 2 µg/mL (≈ 8.15 µM) and the MIC (Enterococcus faecalis [30]) was 62.5 µg/mL (≈ 255 µM). The MIC (Enterococcus faecalis [31]) was greater than 125 µg/mL, the MIC (Enterococcus faecium) was 31.3 µg/mL (≈ 128 µM) and the MIC (Enterococcus) was 2 µg/mL (≈ 8.15 µM). The MIC (Listeria monocytogenes) was 2 µg/mL (≈ 8.15 µM), the MIC [32] was 1 µg/mL (≈ 4.08 µM) and the Activity (Staphylococcus aureus [33]) was 10%.

In the case of `O=c1c2ccccc2sn1-c1ccccc1`, the Activity (Staphylococcus aureus [34]) is reported as “Active”, the Activity (Staphylococcus aureus [35]) is reported as “Active” and the Activity (Staphylococcus aureus [36]) is reported as “Active”. The Activity (Staphylococcus aureus [37]) was 40%, the hemolysis at 1 h [38] was no more than 20% and the Activity (Mus musculus) was “Non-Toxic”. The Activity [39] was “Active” and the Activity (Staphylococcus aureus [40]) was “Active”.
